Assay results taken from ChEMBL document CHEMBL1833876 (J Med Chem, 2011).
pIC50: −log10 of the molar value. The source made the active and inactive calls. The rule behind the calls is not given here.

How the values were obtained:
[1] = Antiproliferative activity against chinese hamster D4 cells expressing human FRbeta assessed as reduction of viable cells after 96 hrs; format: functional, cell-based; conditions: Cricetulus griseus, D4, 96 h
[2] = target: Folate receptor beta (Homo sapiens) (UniProt P14207); experiment: Displacement of [3H]-folic acid from human FRbeta expressed in chinese hamster D4 cells after 15 mins; format: cell-based
Sequence of Folate receptor beta (Homo sapiens) (P14207 17-230 limits assumed): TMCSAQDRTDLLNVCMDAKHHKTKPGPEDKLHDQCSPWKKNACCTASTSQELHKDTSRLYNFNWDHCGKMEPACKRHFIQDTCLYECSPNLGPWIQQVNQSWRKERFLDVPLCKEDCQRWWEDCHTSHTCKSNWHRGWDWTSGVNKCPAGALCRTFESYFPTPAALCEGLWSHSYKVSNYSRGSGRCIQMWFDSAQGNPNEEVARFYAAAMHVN

[3] = Antiproliferative activity against chinese hamster PC43-10 expressing human RFC assessed as reduction of viable cells after 96 hrs; format: functional; conditions: Cricetulus griseus, PC43-10, 96 h
[4] = Antiproliferative activity against chinese hamster D4 cells expressing human FRbeta assessed as reduction of viable cells after 96 hrs in the presence of 200 nM folic acid; format: functional, cell-based; conditions: Cricetulus griseus, D4, 96 h
In short: (§1)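 Same 96 h CellTiter-blue proliferation set-up in folate-free RPMI/10% dFBS with 2 nM leucovorin. Run in parallel incubations that included 200 nM folic acid alongside the antifolate, to establish FR-dependent uptake.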

IGROV-1 [5] = experiment: Antiproliferative activity against human IGROV1 cells expressing human RFC, FRalpha and PCFT assessed as reduction of viable cells after 96 hrs in the presence of 200 nM folic acid; format: functional, cell-based; conditions: IGROV-1, 96 h; in short: as §1
IGROV-1 [6] = experiment: Antiproliferative activity against human IGROV1 cells expressing human RFC, FRalpha and PCFT assessed as reduction of viable cells after 96 hrs; format: functional, cell-based; conditions: IGROV-1, 96 h
[7] = target: T1, Reduced folate transporter (Homo sapiens) (UniProt P41440); experiment: Inhibition of human RFC-mediated [3H]MTX uptake in chinese hamster PC43-10 cells at 10 uM after 2 mins relative to control; format: cell-based
T1 sequence (whole entry): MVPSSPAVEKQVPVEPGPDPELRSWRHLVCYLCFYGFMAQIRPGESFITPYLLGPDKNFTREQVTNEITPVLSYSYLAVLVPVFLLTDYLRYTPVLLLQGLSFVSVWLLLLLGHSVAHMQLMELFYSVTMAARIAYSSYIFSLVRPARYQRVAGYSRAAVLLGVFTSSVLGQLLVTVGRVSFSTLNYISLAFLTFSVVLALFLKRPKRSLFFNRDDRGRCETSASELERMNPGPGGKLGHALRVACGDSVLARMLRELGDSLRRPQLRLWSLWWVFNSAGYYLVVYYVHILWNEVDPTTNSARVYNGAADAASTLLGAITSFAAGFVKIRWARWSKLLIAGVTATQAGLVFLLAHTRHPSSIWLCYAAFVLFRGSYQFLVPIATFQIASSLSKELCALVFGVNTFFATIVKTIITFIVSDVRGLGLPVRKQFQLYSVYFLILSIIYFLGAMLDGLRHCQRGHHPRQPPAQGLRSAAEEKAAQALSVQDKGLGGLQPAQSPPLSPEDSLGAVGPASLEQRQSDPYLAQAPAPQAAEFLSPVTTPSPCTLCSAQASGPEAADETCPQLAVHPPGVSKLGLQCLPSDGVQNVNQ
In short: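 PC43-10 (hRFC) cells were suspended in Hank's balanced salts. […] Results were expressed per mg protein, and percent inhibition was taken versus control uptake.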

KB [8] = experiment: Antiproliferative activity against human KB cells expressing human RFC, FRalpha and PCFT assessed as reduction of viable cells after 96 hrs; format: functional, cell-based
R2 [9] = experiment: Antiproliferative activity against chinese hamster R2 cells expressing human PCFT assessed as reduction of viable cells after 96 hrs; format: functional, cell-based; conditions: Cricetulus griseus, R2, 96 h
KB [10] = experiment: Antiproliferative activity against human KB cells expressing human RFC, FRalpha and PCFT assessed as reduction of viable cells after 96 hrs in the presence of 200 nM folic acid; format: functional, cell-based; in short: as §1
[11] = Antiproliferative activity against chinese hamster R2(VC) cells assessed as reduction of viable cells after 96 hrs; conditions: Cricetulus griseus
[12] = target: Folate receptor alpha (Homo sapiens) (UniProt P15328); experiment: Displacement of [3H]-folic acid from human FRaplha expressed in chinese hamster RT16 cells after 15 mins; format: cell-based
Sequence of Folate receptor alpha (Homo sapiens) (P15328 25-234 limits assumed): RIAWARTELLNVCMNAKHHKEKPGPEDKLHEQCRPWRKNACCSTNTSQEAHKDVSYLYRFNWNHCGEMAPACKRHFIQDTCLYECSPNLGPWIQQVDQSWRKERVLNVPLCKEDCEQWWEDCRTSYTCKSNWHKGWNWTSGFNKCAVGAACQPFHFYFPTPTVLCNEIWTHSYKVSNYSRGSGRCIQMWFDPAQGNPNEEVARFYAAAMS

R2 [13] = experiment: Antiproliferative activity against chinese hamster R2 cells assessed as reduction of viable cells after 96 hrs; conditions: Cricetulus griseus, R2, 96 h
[14] = Antiproliferative activity against chinese hamster RT16 cells expressing human FRalpha assessed as reduction of viable cells after 96 hrs in the presence of 200 nM folic acid; format: functional, cell-based; conditions: Cricetulus griseus, RT16, 96 h; in short: as §1
[15] = Antiproliferative activity against chinese hamster RT16 cells expressing human FRalpha assessed as reduction of viable cells after 96 hrs; format: functional, cell-based; conditions: Cricetulus griseus, RT16, 96 h
R2 [16] = experiment: Antiproliferative activity against chinese hamster R2 cells expressing human PCFT assessed as growth inhibition in the presence of 60 uM adenosine; format: functional, cell-based; conditions: Cricetulus griseus
In short: (§2)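 R2/hPCFT4 cells were grown in folate-free RPMI with 25 nM leucovorin and 10% dFBS and exposed to antifolate for up to 96 h. Rescue co-incubations used thymidine (10 µM), adenosine (60 µM) and AICA (320 µM), alone or combined. Viability was read by CellTiter-blue.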

R2 [17] = experiment: Inhibition of GARFTase in chinese hamster R2 cells expressing human PCFT assessed as incorporation of [14C]glycine into [14C]formyl GAR in the presence of 4 uM azaserine; format: cell-based; conditions: Cricetulus griseus
R2 [18] = experiment: Antiproliferative activity against chinese hamster R2 cells expressing human PCFT assessed as growth inhibition in the presence of 10 uM thymidine and 320 uM AICA; format: functional, cell-based; conditions: Cricetulus griseus; in short: as §2
R2 [19] = experiment: Decrease in intracellular ATP concentration in chinese hamster R2 cells expressing human PCFT at 1 uM after 24 hrs by HPLC relative to control at pH 6.8; format: functional, Cricetulus griseus; set-up: scale not given: the % may be the effect or the level left
In short: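 R2/hPCFT4 CHO cells seeded in folate-free RPMI 1640 with 10% dialysed FBS and 25 nM leucovorin (pH 7.2). After 24 h, switched to the same medium buffered to pH 6.8 with 25 mM PIPES/25 mM HEPES. Drug at 1 µM, or vehicle (0.5% DMSO or H2O), for 24 h. Nucleotides extracted; ATP quantified by HPLC against vehicle control.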

R2 [20] = experiment: Antiproliferative activity against chinese hamster R2 cells expressing human PCFT assessed as growth inhibition at <50 nM in the presence of 10 uM thymidine; format: functional, cell-based; conditions: Cricetulus griseus; in short: as §2
R2 [21] = experiment: Antiproliferative activity against chinese hamster R2 cells expressing human PCFT assessed as growth inhibition in the presence of 60 uM adenosine and 10 uM thymidine; format: functional, cell-based; conditions: Cricetulus griseus; in short: as §2
[22] = target: T2, Proton-coupled folate transporter (Homo sapiens) (UniProt Q96NT5); experiment: Inhibition of human PCFT-mediated [3H]MTX uptake ectopically expressed in chinese hamster R2 cells at 10 uM at pH 5.5 to 7.2; format: cell-based
T2 sequence (whole entry): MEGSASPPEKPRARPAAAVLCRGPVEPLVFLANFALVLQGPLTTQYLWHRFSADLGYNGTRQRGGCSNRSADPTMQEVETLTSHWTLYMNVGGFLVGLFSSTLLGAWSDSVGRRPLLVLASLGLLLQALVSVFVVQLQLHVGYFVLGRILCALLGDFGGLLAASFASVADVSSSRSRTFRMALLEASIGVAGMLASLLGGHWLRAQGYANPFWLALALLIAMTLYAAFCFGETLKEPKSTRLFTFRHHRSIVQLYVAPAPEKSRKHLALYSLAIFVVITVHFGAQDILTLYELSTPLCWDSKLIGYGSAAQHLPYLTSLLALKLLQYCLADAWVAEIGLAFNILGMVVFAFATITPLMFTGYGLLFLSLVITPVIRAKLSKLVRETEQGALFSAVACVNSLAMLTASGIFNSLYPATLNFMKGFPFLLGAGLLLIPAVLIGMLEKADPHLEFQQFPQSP

[23] = target: T2, Proton-coupled folate transporter (Homo sapiens); experiment: Inhibition of human PCFT-mediated [3H]MTX uptake expressed in chinese hamster R2 cells at pH 5.5 by dixon plot analysis relative to PMX; format: cell-based; conditions: concentration not given here
[24] = target: T2, Proton-coupled folate transporter (Homo sapiens); experiment: Inhibition of human PCFT-mediated [3H]MTX uptake expressed in chinese hamster R2 cells at pH 6.8 […] relative to PMX; format: cell-based; conditions: concentration not given here
IGROV-1 [25] = experiment: Antitumor activity against human IGROV1 cells expressing human RFC, FRalpha and PCFT xenografted in SCID mouse assessed as log cell kill at 180 mg/kg, iv administered on days 3, 7, 11, 15, and 19 postimplantation; format: functional
In short: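 Female ICR SCID mice, 10 weeks old, on a folate-deficient diet from 24 days before implant. Bilateral subcutaneous IGROV1 tumour fragments (30–60 mg, by trocar); mice pooled, then randomised. IV dosing on days 3, 7, 11, 15 and 19. Mice weighed daily; tumours measured by caliper 2–3 times weekly; mice sacrificed at 1500 mg tumour burden. Weight-loss nadir and recovery recorded.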

[26] = target: T2, Proton-coupled folate transporter (Homo sapiens); experiment: Induction of current in human PCFT expressed in xenopus oocyte at 5 uM at holding potential -90 mV by voltage clamp assay

Nc1nc2[nH]c(CCc3ccc(C(=O)N[C@@H](CCC(=O)O)C(=O)O)s3)cc2c(=O)[nH]1
pIC50 [1]: 8.18
inhibition [2]: inactive
pIC50 [3]: < 6.00
pIC50 [4]: < 6.00
pIC50 (IGROV-1 [5]): < 6.00
pIC50 (IGROV-1 [6]): 6.91
inhibition [7]: Active
pIC50 (KB [8]): 8.49
pIC50 (R2 [9]): 6.87
pIC50 (KB [10]): < 6.00
pIC50 [11]: < 6.00
inhibition [12]: inactive
pIC50 (R2 [13]): < 6.00
pIC50 [14]: < 6.00
pIC50 [15]: 7.41

Cc1nc(=O)c2cc(CN(C)c3ccc(C(=O)N[C@@H](CCC(=O)O)C(=O)O)s3)ccc2[nH]1 [RALTITREXED]
inhibition [7]: Active

Nc1nc2[nH]cc(CCc3ccc(C(=O)N[C@@H](CCC(=O)O)C(=O)O)cc3)c2c(=O)[nH]1 [PEMETREXED]
Activity (R2 [16]): Active
inhibition (R2 [17]): Active
Activity (R2 [18]): Active
Activity (R2 [19]): 17%
Activity (R2 [20]): inactive
inhibition [7]: Active
Activity (R2 [21]): inactive

CN(Cc1cnc2nc(N)nc(N)c2n1)c1ccc(C(=O)N[C@@H](CCC(=O)O)C(=O)O)cc1 [METHOTREXATE]
pIC50 [11]: < 6.00

Nc1nc(N)c2nc(CNc3ccc(C(=O)N[C@@H](CCCNC(=O)c4ccccc4C(=O)O)C(=O)O)cc3)cnc2n1 [TALOTREXIN]
inhibition [7]: Active
pIC50 (R2 [9]): < 6.00
inhibition [22]: inactive
pIC50 [11]: < 6.00
pIC50 (R2 [13]): < 6.00

Nc1nc2[nH]c(Cc3ccc(C(=O)N[C@@H](CCC(=O)O)C(=O)O)s3)cc2c(=O)[nH]1
pIC50 [3]: < 6.00
pIC50 (IGROV-1 [5]): < 6.00
pIC50 (IGROV-1 [6]): < 6.00
pIC50 (KB [8]): 7.38
pIC50 (R2 [9]): 6.54
pIC50 (KB [10]): < 6.00
pIC50 [11]: < 6.00
pIC50 (R2 [13]): < 6.00
pIC50 [14]: < 6.00
pIC50 [15]: 6.91

Nc1nc2c(c(=O)[nH]1)C[C@@H](CCc1ccc(C(=O)N[C@@H](CCC(=O)O)C(=O)O)cc1)CN2 [LOMETREXOL]
inhibition (R2 [17]): Active
Activity (R2 [19]): 76%
inhibition [7]: Active
pIC50 (R2 [9]): 7.42
pIC50 [11]: < 6.00
pIC50 [14]: < 6.73

Nc1nc(=O)c2c([nH]1)NCC(CNc1ccc(C(=O)N[C@@H](CCC(=O)O)C(=O)O)cc1)N2C=O (mixture of isomers)
inhibition [7]: Active

Nc1nc2[nH]c(CCCCc3ccc(C(=O)N[C@@H](CCC(=O)O)C(=O)O)s3)cc2c(=O)[nH]1
inhibition [23]: 35%
Activity (R2 [19]): 90%
inhibition [24]: 18%
pIC50 [3]: < 6.00
pIC50 [4]: < 6.00
LCK (IGROV-1 [25]): 2.3
pIC50 (IGROV-1 [5]): < 6.00
inhibition [7]: Active
pIC50 (KB [10]): < 6.00
inhibition [22]: Active
pIC50 [11]: < 6.00
pIC50 (R2 [13]): < 6.00
pIC50 [14]: < 6.00
Activity [26]: Active
